From ChEMBL document CHEMBL3046168, “Soil application of neonicotinoid insecticides for control of insect pests in wine grape vineyards” (2012)
Activity calls are given as the source filed them. The calls are words filed in the database; no cut-off is given here.

Columns and labels:
Paralobesia [1] = assay: Insecticidal activity against Paralobesia viteana infested grapevine assessed as reduction in clusters infested with moth by early-season irrigation injection method (reference value: 34.3 +/- 4.4 %); assay type: functional; set-up: scale not given: the % may be the effect or the level left
Paralobesia [2] = assay: Insecticidal activity against Paralobesia viteana infested grapevine assessed as reduction in clusters infested with moth by mid-season irrigation injection method (reference value: 11 +/- 1.9 %); assay type: functional; set-up: scale not given: the % may be the effect or the level left
Popillia japonica [3] = assay: Insecticidal activity against Popillia japonica assessed as reduction in leaf damage measured up to 63 days post treatment by laboratory bioassay; assay type: functional, organism-based
Procedure, shortened: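 Leaves were taken from vines treated by irrigation injection (6 June and 6 July 2007). Four uninjured leaves per treatment plot were offered to Japanese beetles in the laboratory. Leaf area removed (cm²) was measured weekly, from 4 days before the second injection to […] after it.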

Popillia japonica [4] = assay: Insecticidal activity against Popillia japonica at 240 g/kg SC assessed as reduction in leaf damage measured after 35 days by irrigation injection method (reference value: 50.97 +/- 7.2 %); assay type: functional; set-up: scale not given: the % may be the effect or the level left
Popillia japonica [5] = assay: Insecticidal activity against Popillia japonica at 240 g/kg SC assessed as moribund behaviour measured after 10 to 19 days by irrigation injection method; assay type: functional, organism-based
Popillia japonica [6] = assay: Insecticidal activity against Popillia japonica at 240 g/kg SC assessed as moribund behaviour measured after 3 days by irrigation injection method; assay type: functional, organism-based
Popillia japonica [7] = assay: Insecticidal activity against Popillia japonica at 240 g/kg SC assessed as moribund behaviour measured after 24 to 56 days by irrigation injection method; assay type: functional, organism-based
Popillia japonica [8] = assay: Insecticidal activity against Popillia japonica at 240 g/kg SC measured after 1 to 24 days by irrigation injection method; assay type: functional, organism-based
Procedure, shortened: (§1)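 Insecticide was injected into the drip irrigation on 6 June and 6 July 2007, in seven-vine rows. Japanese beetles were counted on vines in the field at intervals after treatment. Total beetles per row were log(x+1) transformed and analysed by ANOVA with […] post hoc tests.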

Popillia japonica [9] = assay: Insecticidal activity against Popillia japonica at 552 g/kg SC assessed as reduction in leaf damage measured after 35 days by irrigation injection method (reference value: 50.97 +/- 7.2 %); assay type: functional; set-up: scale not given: the % may be the effect or the level left
Popillia japonica [10] = assay: Insecticidal activity against Popillia japonica at 552 g/kg SC assessed as moribund behaviour measured after 10 to 19 days by irrigation injection method; assay type: functional, organism-based
Popillia japonica [11] = assay: Insecticidal activity against Popillia japonica at 552 g/kg SC assessed as moribund behaviour measured after 3 days by irrigation injection method; assay type: functional, organism-based
Popillia japonica [12] = assay: Insecticidal activity against Popillia japonica at 552 g/kg SC assessed as moribund behaviour measured after 24 to 56 days by irrigation injection method; assay type: functional, organism-based
Popillia japonica [13] = assay: Insecticidal activity against Popillia japonica at 552 g/kg SC measured after 24 days by irrigation injection method; assay type: functional, organism-based; procedure, shortened: as §1
Popillia japonica [14] = assay: Insecticidal activity against Popillia japonica at 552 g/kg SC measured after 14 days by irrigation injection method; assay type: functional, organism-based; procedure, shortened: as §1
Popillia japonica [15] = assay: Insecticidal activity against Popillia japonica at 552 g/kg SC measured after 1 to 24 days by irrigation injection method; assay type: functional, organism-based; procedure, shortened: as §1
Popillia japonica [16] = assay: Insecticidal activity against Popillia japonica at 500 g/kg WG assessed as reduction in leaf damage measured after 35 days by irrigation injection method (reference value: 50.97 +/- 7.2 %); assay type: functional; set-up: scale not given: the % may be the effect or the level left
Popillia japonica [17] = assay: Insecticidal activity against Popillia japonica at 500 g/kg WG assessed as moribund behaviour measured after 10 to 19 days by irrigation injection method; assay type: functional, organism-based
Popillia japonica [18] = assay: Insecticidal activity against Popillia japonica at 500 g/kg WG assessed as moribund behaviour measured after 3 days by irrigation injection method; assay type: functional, organism-based
Popillia japonica [19] = assay: Insecticidal activity against Popillia japonica at 500 g/kg WG assessed as moribund behaviour measured after 24 to 56 days by irrigation injection method; assay type: functional, organism-based

In the case of `CN1COCN(Cc2cnc(Cl)s2)/C1=N\[N+](=O)[O-]` [THIAMETHOXAM], the Activity (Paralobesia [1]) is reported as 25.3%, the Activity (Paralobesia [2]) is reported as 7% and the Activity (Popillia japonica [3]) is reported as “Active”. The Activity (Popillia japonica [4]) was 27.67%, the Activity (Popillia japonica [5]) was “inactive” and the Activity (Popillia japonica [6]) was “inactive”. The Activity (Popillia japonica [7]) was “inactive” and the Activity (Popillia japonica [8]) was “inactive”.
For `O=[N+]([O-])/N=C1\NCCN1Cc1ccc(Cl)nc1` [IMIDACLOPRID], the Activity (Paralobesia [1]) was 11.8%, the Activity (Paralobesia [2]) was 1% and the Activity (Popillia japonica [3]) was “Active”. For the same compound, the Activity (Popillia japonica [9]) was 4.43%, the Activity (Popillia japonica [10]) was “Active” and the Activity (Popillia japonica [11]) was “Active”. For the same compound, the Activity (Popillia japonica [12]) was “Active”, the Activity (Popillia japonica [13]) was “Active” and the Activity (Popillia japonica [14]) was “Active”. The Activity (Popillia japonica [15]) was “Active”.
In the case of `CN/C(=N\[N+](=O)[O-])NCc1cnc(Cl)s1` [CLOTHIANIDINE], the Activity (Paralobesia [1]) is reported as 31.7%, the Activity (Paralobesia [2]) is reported as 6% and the Activity (Popillia japonica [3]) is reported as “inactive”. The Activity (Popillia japonica [16]) was 48.3%, the Activity (Popillia japonica [17]) was “inactive” and the Activity (Popillia japonica [18]) was “inactive”. For the same compound, the Activity (Popillia japonica [19]) was “inactive”.
